Measurements collected from several papers.
Protocols differ between the studies behind these lines.

| SMILES | assay | test system | setting | endpoint | value |
| --- | --- | --- | --- | --- | --- |
| CC(C)(O)c1ccccc1-c1ccc2[nH]c(/C=C/c3ccc(C(F)(F)F)cc3)nc2c1 | – | male human, plasma | oral, 30 mg, single dose, fasted, healthy volunteers | half-life | 82.6 h |
| CC(C)n1cc(C#N)c2cc(-n3cc(C(=O)O)cn3)ccc21 | – | human, plasma | oral, 25 mg, single dose, fasted, healthy volunteers | half-life | 8.1 h |
| COCCOc1cnc2ccn([C@H](C)c3nnc4c(F)cc(-c5cnn(C)c5)cn34)c(=O)c2c1 | – | human, plasma | oral, 400 mg, multiple doses, once daily, patients | half-life | 7.7 h |
| CC[C@H](C)[C@H](NC(=O)[C@H](CCC(=O)O)NC(=O)[C@H](CO)NC(=O)[C@@H](NC(=O)[C@@H](N)CO)C(C)C)C(=O)N[C@@H](CCC(N)=O)C(=O)N[C@@H](CC(C)C)C(=O)N[C@@H](CCSC)C(=O)N[C@@H](Cc1cnc[nH]1)C(=O)N[C@@H](CC(N)=O)C(=O)N[C@@H](CC(C)C)C(=O)NCC(=O)N[C@@H](CCCCN)C(=O)N[C@@H](Cc1cnc[nH]1)C(=O)N[C@@H](CC(C)C)C(=O)N[C@@H](CC(N)=O)C(=O)N[C@@H](CO)C(=O)N[C@@H](CCSC)C(=O)N[C@@H](CCC(=O)O)C(=O)N[C@@H](CCCN=C(N)N)C(=O)N[C@H](C(=O)N[C@@H](CCC(=O)O)C(=O)N[C@@H](Cc1c[nH]c2ccccc12)C(=O)N[C@@H](CC(C)C)C(=O)N[C@@H](CCCN=C(N)N)C(=O)N[C@@H](CCCCN)C(=O)N[C@@H](CCCCN)C(=O)N[C@@H](CC(C)C)C(=O)N[C@@H](CCC(N)=O)C(=O)N[C@@H](CC(=O)O)C(=O)N[C@H](C(=O)N[C@@H](Cc1cnc[nH]1)C(=O)N[C@@H](CC(N)=O)C(=O)N[C@@H](Cc1ccccc1)C(=O)O)C(C)C)C(C)C | chemical stability, HPLC | aqueous buffer | 0.5 mg/mL, 5 min, pH 6.5 | compound remaining | 100% |
| Cn1cc(-c2ccc(S(=O)(=O)[C@@H]3C[C@@H](C(=O)NC4(C#N)CC4)N(C(=O)C4(C(F)(F)F)CC4)C3)c(C(F)(F)F)c2)cn1 | – | human, plasma | oral, 100 mg, single dose, fasted, healthy volunteers | half-life | 13.1 h |
| CCCCC(=O)OCOC(=O)C1CC(C)(C)N([O])C1(C)C (centres unmarked) | chemical stability | bovine, serum | – | half-life | 0.817 h |
| COc1ccc([C@@H]2CN(C(=O)[C@@H](O)CO)C[C@@]2(C)[C@@H](C)O)cc1OC1CN(c2ccc(C)cn2)C1 | – | human, plasma | oral, 30 mg, single dose, healthy volunteers | half-life | 12.3 h |
| CC(=O)N[C@@H](Cc1ccccc1)C(=O)N[C@@H](Cc1ccccc1)C(=O)N1CCC[C@H]1C(=O)N[C@@H](CC(C)C)C(=O)NCC(=O)N[C@@H](CC(C)C)C(=O)N[C@@H](C)C(=O)NCC(=O)N[C@@H](CC(=O)O)C(=O)N[C@@H](CC(=O)O)C(=O)O | chemical stability | human, plasma | 1 mM, pH 7.4 | half-life | 20.7 h |
| CO[C@@H]1[C@H](OC(=O)N2CC(CCN3CCOCC3)C2)CC[C@]2(CO2)[C@H]1[C@@]1(C)O[C@@H]1CC=C(C)C | – | human, plasma | subcutaneous, 2.4 mg, single dose, healthy volunteers | half-life | 0.69 h |
| CC(C)(C)c1ccc(O)c(CN(Cc2cc(C(C)(C)C)ccc2O)C2CCC(NC(N)=O)CC2)c1 (centres unmarked) | – | male C57BL/6 mouse, plasma | oral, 10 mg/kg, single dose | Vd | 2.79 L |
| CC[C@H](C)[C@@H]1NC(=O)[C@@](C)(NC(=O)[C@H](CCCNC(=N)N)NC(=O)[C@H](CC(C)C)NC(=O)[C@@H](NC(=O)[C@H](CCC(N)=O)NC(=O)[C@H](CC(C)C)NC(C)=O)[C@@H](C)O)CCCC=CCCC[C@@](C)(C(=O)N[C@@H](CC(C)C)C(=O)N[C@@H](Cc2ccc3ccccc3c2)C(N)=O)NC(=O)[C@H](CCCNC(=N)N)NC(=O)[C@H](CCC(N)=O)NC1=O | – | male BALB/c mouse, plasma | intravenous, 15 mg/kg | Vd | 0.0946 L/kg |
